# Source: PubChem
# Only a selection was taken, and hits are over-represented in it overall.
# GSH bead fluor = compound fluoresces at 488/530 nm on GSH beads. GSH beads flow cytometry, compound fluorescence 488/530 nm; hits give high values. fluorescence (KMESF) at 10 µM. hit rate 0.25% among 190,000; in the data active = fluorescence above about 89;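 also: glutathione beads carrying GST-tagged Bcl family fusion proteins plus one bare bead set; values are compound well signal with DMSO vehicle wells as background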
# Avidin fluor = compound fluoresces at 488/530 nm on avidin beads | hit rate 0.38% among 220,000 | fluorescence (KMESF) at 10 µM | compound fluorescence 488/530 nm, flow cytometry; hits give high values; in the data active = fluorescence above about 47
# ABCG2 inh = human ABCG2 inhibition, ABCB1 as counter-screen; Q9UNQ0; IgMXP3 cells, JC-1 efflux, flow cytometry; inhibition, % at 6.6 µM; hit rate 0.1% among 190,000; AID 1325;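 active = inhibition above 80%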;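 also: 0% = DMSO and 100% = nicardipine control wells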
# Target sequence (Q9UNQ0 whole entry, looked up): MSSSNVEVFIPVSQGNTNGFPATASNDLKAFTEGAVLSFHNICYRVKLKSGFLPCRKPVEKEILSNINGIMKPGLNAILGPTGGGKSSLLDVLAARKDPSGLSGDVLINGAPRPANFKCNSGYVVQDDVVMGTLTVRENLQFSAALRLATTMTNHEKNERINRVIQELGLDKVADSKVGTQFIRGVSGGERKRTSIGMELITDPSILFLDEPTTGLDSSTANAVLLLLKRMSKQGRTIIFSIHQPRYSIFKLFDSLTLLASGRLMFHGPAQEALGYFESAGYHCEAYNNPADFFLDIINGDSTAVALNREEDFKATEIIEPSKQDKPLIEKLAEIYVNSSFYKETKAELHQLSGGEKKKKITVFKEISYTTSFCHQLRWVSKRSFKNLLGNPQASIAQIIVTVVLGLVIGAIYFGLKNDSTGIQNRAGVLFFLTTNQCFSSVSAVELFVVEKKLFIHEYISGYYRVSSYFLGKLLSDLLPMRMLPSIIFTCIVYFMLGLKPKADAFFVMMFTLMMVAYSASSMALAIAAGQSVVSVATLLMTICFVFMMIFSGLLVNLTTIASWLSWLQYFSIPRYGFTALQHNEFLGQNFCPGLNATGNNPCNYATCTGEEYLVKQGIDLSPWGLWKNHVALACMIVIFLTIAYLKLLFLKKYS
#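 Test system: IgMXP3 (ABCG2) plus far-red-tagged CCRF-Adr (ABCB1) cells / Amount: 3 million cells/mL in well / Reagent: JC-1 transporter substrate / Timing: 10 min compound exposure, 25 °C / Signal: flow cytometry, 530 nm JC-1 signal / Read-out: percent efflux inhibition, scaled nicardipine 100% to DMSO 0% / Benchmarks: nicardipine as high control, DMSO as low control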
# ABCB1 inh = inhibitors of human ABCB1 transporter, ABCG2 counter-screen. P08183. CCRF-Adr cells, JC-1 efflux, flow cytometry. inhibition, % at 6.6 µM. hit rate 0.067% among 190,000. AID 1326; in the data active = inhibition above about 40%;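 also: 0% = vehicle and 100% = reference inhibitor; higher value means more JC-1 retained so stronger ABCB1 efflux block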
# PKD1 inh = inhibitors of human PKD1 kinase. hit rate 0.056% among 200,000. AID 797. Q15139. inhibition, % (concentration not given with the values). PKD1 kinase fluorescence polarization assay
# Lmaj promast = Leishmania major promastigote growth inhibition; hit rate 9% among 200,000; inhibition, % at 10 µM; Leishmania major promastigotes, resazurin fluorescence viability;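 also: promastigotes grown with compound for 44 hours at 28 °C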
# Numbers without * were called inactive; / = not tested or not shown. Rule as the data show it, unless noted: active = inhibition above about 50%; inactive = the rest.
SMILES,GSH bead fluor,Avidin fluor,ABCG2 inh,ABCB1 inh,PKD1 inh,Lmaj promast
COc1ccc(CCNC(=S)NC2CCN(Cc3ccccc3)CC2)cc1,14,6,0,-1,3,74*
Cc1cccc(Cn2c(=O)n(-c3ccc(CC(=O)NCc4ccco4)cc3)c(=O)c3sccc32)c1,22,9,2,1,-5,63*
CC1(C(=O)N/N=C/c2ccc([N+](=O)[O-])o2)CC1(Br)Br (centres undefined),14,7,27,0,-9,98*
Cc1ccc(NC(=O)C2CCCN2C(=O)OC(C)(C)C)cc1C (centres undefined),/,8,/,/,/,/
CCC(=O)c1ccc(OCc2ccc(C(=O)c3ccccc3)cc2)cc1,18,9,4,0,-10,-1
CCCCCc1c(O)nc(SCC(=O)O)[nH]c1=O,/,/,/,/,-1,-5
CC1CCCCN1S(=O)(=O)c1ccc(N(C(=O)c2cnccn2)C(C(=O)NC2CCCC2)c2cccs2)cc1 (centres undefined),7,15,2,3,-6,93*
CCOC(=O)c1ccc(CNCc2ccccc2)cc1,6,16,4,/,-3,100*
CCOc1ccc(C(=O)Nc2ccc(N3CCCC3)cc2)cc1,35,5,-1,0,-3,1
O=C1C(Cc2ccc(F)cc2)SC(=Nc2ccccc2)N1c1ccccc1 (centres undefined),11,11,9,1,-3,41
Cc1cc(C)c(C)c(OC(=O)c2sc(Cl)nc2C)c1,16,16,1,0,8,1
C=CCc1ccc(OCCCCN2CC(C)OC(C)C2)c(OC)c1 (centres undefined),34,14,4,1,-8,98*
O=C(COC(=O)CCSc1ccc(Cl)cc1)NCc1ccccc1,7,15,14,1,5,60*
COc1cccc(NC(=S)N(CCc2c(C)[nH]c3ccccc23)Cc2cccs2)c1,18,/,8,1,-1,25
CN(C)CCCN1C(=O)c2cccc3c([N+](=O)[O-])ccc(c23)C1=O,11,7,3,/,8,100*
COc1ccccc1C(=O)O/N=C(\N)c1ccccc1Cl,9,14,-5,0,-1,92*
NS(=O)(=O)c1ccc(CCn2c(=S)[nH]c3ccc(F)cc3c2=O)cc1,10,20,2,0,2,76*
O=S(=O)(NCC(c1cccnc1)N1CCN(c2ccc(F)cc2)CC1)c1cccs1 (centres undefined),14,23,4,1,7,87*
CN(C)CCCN(C(=O)c1ccc2c(c1)CCCC2)c1nc2ccc(F)cc2s1,20,15,4,2,-2,74*
COc1ccc(C(C(=O)NC2CCCCC2)N(C(=O)CCl)c2cccc(Cl)c2)cc1 (centres undefined),18,12,1,1,2,100*
O=c1[nH]n2c(=O)c3c([nH]c2c1N=Nc1cccc(C(F)(F)F)c1)CCCC3,23,4,0,0,1,-1
O=C(c1ccc(S(=O)(=O)N2CCCCC2)cc1)N(c1ccccn1)C1CCCCC1,/,5,/,/,/,/
Cc1ccc(OCCC(=O)OCC(=O)Nc2ccc(Cl)cn2)cc1,272*,7,0,0,-17,-1
CC(=O)Nc1ccc(C(=S)NCCCO)cc1,9,14,3,1,-1,-7
COc1ccc(-n2c3c(cc(C(=O)NCc4ccco4)c2=O)C(=O)CC(C)(C)C3)cc1,25,10,2,1,-4,55*
SMILES,GSH bead fluor,Avidin fluor,ABCG2 inh,ABCB1 inh,PKD1 inh,Lmaj promast
CC(C)(C)NCc1cc(Br)ccc1OCc1cccs1,10,9,-1,-1,-5,21
CCC(=O)N/N=C/c1ccc(OS(=O)(=O)c2ccccc2)cc1,21,8,4,0,-12,57*
CC(NC(=O)c1ccco1)C(=O)OC(C)C(=O)NCc1ccccc1 (centres undefined),13,9,4,1,1,0
Cn1c(=O)c(C(=O)COc2ccc(F)cc2Cl)c(N)n(Cc2ccccc2)c1=O,19,17,1,0,-6,56*
Cc1nc(NC(=O)c2csc3ccccc23)sc1C,18,43,1,-1,4,60*
O=C(NNc1cccc(Cl)c1)c1cccnc1Cl,5,2,1,0,-7,88*
CC(=O)Nc1ccc(OS(=O)(=O)c2cc(Cl)ccc2C)cc1,25,9,5,0,-3,1
C/C(=N\NC(=O)c1ccc(C)cc1C)c1ccc2c(c1)OCO2,13,9,0,0,-7,-1
S=C(NCCc1ccccc1)NC1CC2CCC(C1)N2Cc1ccccc1 (centres undefined),12,13,9,1,1,94*
CNC(=S)SCCOc1ccccc1,/,15,/,/,/,/
O=C(C[n+]1cc(-c2ccc(Cl)cc2)n2c1CCC2)N1c2ccccc2Sc2ccccc21,20,23,0,0,15,81*
O=C(NNc1cc(Br)c(O)c(Br)c1)c1ccccc1,18,7,-1,-1,-7,88*
CC(C)CC(c1nnnn1Cc1ccc2c(c1)OCO2)N1CCC(C(N)=O)CC1 (centres undefined),18,7,0,0,-3,-3
COc1cccc(C(=O)C2CCCN(C/C=C/c3ccccc3OC)C2)c1 (centres undefined),14,9,2,2,6,20
O=C(Cc1ccc(Cl)cc1)NCC(=O)N1CCCC1,24,12,5,1,-4,-1
O=C(CC12CC3CC(CC(C3)C1)C2)N/N=C/c1ccc([N+](=O)[O-])o1,10,6,16,0,-6,99*
Cc1ccc(Cl)c(OCCCN(C)Cc2ccccc2)c1,/,23,/,/,/,/
Oc1cc2ccccc2nc1-c1ccccc1Cl,/,5,/,/,/,/
